One data set deals with Zika virus. Nature of the data set: Antiviral activity against Zika virus PRVABC-59 infected in human SNB19 cells assessed as reduction in viral titer incubated for 24 hrs by viral titer assay. Format: functional, organism-based, SNB-19. The gist of the method:
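SNB-19 glioblastoma cells seeded 1 day ahead and pretreated 1 h with graded compound concentrations (final DMSO 0.1%). Infected with C6/36-derived PRVABC59 at MOI 1; supernatants taken 24 h post-infection. Virus titred by focus-forming unit assay on confluent Vero monolayers: 2 h inoculation, methylcellulose overlay for 48 h, PFA fixation, 4G2 antibody then HRP secondary, DAB–nickel, foci counted. Niclosamide reference included each run.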

For another data set, the system named is SNB-19. Nature of the data set: (§1) Cytotoxicity against human SNB19 cells assessed as reduction in cell viability incubated for 24 hrs by MTT assay. As to conditions: snb-19, 24 h; call rule not given here. Format: cell-based. The gist of the method:
(§2)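 MTT viability readout. Cells plated at 1.0 ×10⁴ per well overnight, then exposed to compounds, with 0.1% DMSO vehicle as control: SNB-19 for 24 h, Vero for 48 h. MTT at 0.5 mg/mL final, 4 h at 37 °C; formazan dissolved in DMSO, absorbance at 570 nm. CC₅₀ from % viability versus control; each concentration repeated 3 times independently.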
(In general: Formazan colour is commonly taken as a measure of viable cells.)

Data set [1] can be described thus: Selectivity index, ratio of CC50 for human SNB19 cells to EC50 for Zika virus PRVABC-59. The format is toxicity. As to conditions: read-out: Ratio CC50/EC50. The gist of the method: (§3)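 Selectivity index taken as CC₅₀ over EC₅₀. CC₅₀ comes from MTT in Vero (48 h) or SNB-19 (24 h) cells. EC₅₀ comes from the ZIKV PRVABC59 titer-reduction assay in SNB-19 cells (MOI 1, 24 h, focus-forming units on Vero).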

The next data set deals with Vero. Nature of the data set: (§4) Cytotoxicity against African green monkey Vero cells assessed as reduction in cell viability incubated for 48 hrs by MTT assay. The format is cell-based. As to conditions: chlorocebus sabaeus, vero, 48 h. Summed up: as §2
The nature of data set [2]: Selectivity index, ratio of CC50 for African green monkey Vero cells to EC50 for Zika virus PRVABC-59. The format is toxicity. As to conditions: read-out: Ratio CC50/EC50. Summed up:
as §3

The nature of data set [3]: as §4. Format: cell-based. Particulars: chlorocebus sabaeus, Vero cells. The gist of the method: as §2
Data set [4] in a line: as §1. The format is cell-based, SNB-19. As to conditions: SNB19 cells. Summed up: as §2
Setting [5] is: Zika virus, PRVABC-59, SNB-19, 24 h, read-out: EC50.

Structures are written as SMILES.

For orientation: EC50 means the concentration giving half of the maximal effect. One may read the CC50 as the concentration giving 50% cytotoxicity. For `C=C1CC[C@@H]2[C@]3(C)COC(C)(C)O[C@@H]3CC[C@@]2(C)[C@@H]1C/C=C1/C(=O)OC[C@@H]1Oc1cccc2cccnc12`, the EC50 in the data set on Zika virus (setting [5]) amounted to 25.9 µM. Moreover, the CC50 with SNB-19 was 21.1 µM; in the data set on Vero, 22 µM. In addition, the selectivity ratio is 0.82 in data set [1] and 0.85 in data set [2].
As to `C=C1CC[C@@H]2[C@](C)(CO)[C@H](O)CC[C@@]2(C)[C@@H]1C/C=C1/C(=O)OC[C@@H]1Oc1cccc2cccnc12`, the EC50 in the data set with Zika virus (setting [5]) stood at 1.3 µM. The CC50 with SNB-19 stood at 22.7 µM. For the same molecule, the selectivity ratio in data set [1] came to 17.5; in data set [2], 16.1. In addition, the CC50 at 48 h in data set [3] is 20.8 µM.
As for `C=C1CC[C@@H]2[C@](C)(COC(C)=O)[C@H](O)CC[C@@]2(C)[C@@H]1C/C=C1/C(=O)OC[C@@H]1Oc1cccc2ccc(C)nc12`, the EC50 result in the data set on Zika virus (snb-19) is listed as “Not Active”. In addition, the CC50 at 24 h in data set [4] was 65.9 µM. In addition, the CC50 at 48 h in data set [3] was 46.5 µM.
As for `C=C1CC[C@@H]2[C@](C)(COC(C)=O)[C@H](O)CC[C@@]2(C)[C@@H]1C/C=C1/C(=O)OC[C@H]1Oc1c(Cl)cc(Cl)c2cccnc12`, the EC50 with Zika virus (setting [5]) turned out to be 4.5 µM. Also, the CC50 was found to be 88.7 µM in the data set on SNB-19 and 85 µM in the data set on Vero. For the same molecule, the selectivity ratio in data set [1] was 19.7; in data set [2], 18.9.
Regarding `C=C1CC[C@H]2[C@@](C)(CCC(=O)[C@@]2(C)COC(C)=O)[C@@H]1C/C=C1/C(=O)OC[C@@H]1Oc1cccc2cccnc12`, in the data set with Zika virus (snb-19), the EC50 result is given as “Not Active”. The CC50 at 24 h in data set [4] came to 21.9 µM. Also, in data set [3], the cytotoxic concentration (CC50) at 48 h was found to be 12.8 µM.
Regarding `C=C1CC[C@@H]2[C@](C)(CO)[C@H](O)CC[C@@]2(C)[C@@H]1C/C=C1/C(=O)OC[C@H]1Oc1ccnc2ccccc12`, the EC50 with Zika virus (setting [5]) was 11 µM. In the data set with SNB-19, the CC50 is 60.1 µM. Moreover, the selectivity ratio in data set [1] worked out at 5.5; in data set [2] it was 2.1. Moreover, in data set [3], the CC50 at 48 h stood at 22.8 µM.
Turning to `C=C1CC[C@@H]2[C@]3(C)COC(C)(C)O[C@@H]3CC[C@@]2(C)[C@@H]1C/C=C1/C(=O)OC[C@@H]1Oc1cccc2ccc(C)nc12`, in the data set on Zika virus (setting [5]), the EC50 is 8.5 µM. Also, the CC50 amounted to 78.4 µM in the data set on SNB-19 and 55.9 µM with Vero. Besides, the selectivity ratio stood at 9.2 in data set [1] and 6.6 in data set [2].
As for `C=C1CC[C@@H]2[C@]3(C)COC(C)(C)O[C@@H]3CC[C@@]2(C)[C@@H]1C/C=C1/C(=O)OC[C@@H]1Oc1c(Cl)cc(Cl)c2cccnc12`, the EC50 result with Zika virus (snb-19) was “Not Active”. In addition, the CC50 at 24 h in data set [4] was found to be 39.3 µM. In addition, in data set [3], the CC50 at 48 h was 55.9 µM.
Consider `C=C1CC[C@@H]2[C@](C)(CO)[C@H](O)CC[C@@]2(C)[C@@H]1C/C=C1/C(=O)OC[C@H]1Oc1c(Cl)cc(Cl)c2cccnc12`, for which, in the data set on Zika virus (setting [5]), the EC50 was found to be 7.8 µM. For the same molecule, the CC50 in the data set with SNB-19 stood at 85.2 µM. The selectivity ratio in data set [1] was determined as 10.9; in data set [2], 7.5.
For the molecule `C=C1CC[C@H]2[C@@](C)(CCC(=O)[C@@]2(C)COC(C)=O)[C@@H]1C/C=C1/C(=O)OC[C@H]1Oc1cccc2ccc(C)nc12`, the EC50 entry in the data set with Zika virus (snb-19) is reported as “Not Active”. For the same molecule, in data set [4], the CC50 at 24 h was > 100 µM. In addition, the cytotoxic concentration (CC50) at 48 h in data set [3] was found to be 72.4 µM.
In the same order, the values of `C=C1CC[C@H]2[C@@](C)(CCC(=O)[C@@]2(C)COC(C)=O)[C@@H]1C/C=C1/C(=O)OC[C@H]1Oc1c(Cl)cc(Cl)c2cccnc12` are “Not Active”, > 100 µM and 64.7 µM.
On to `C=C1CC[C@@H]2[C@](C)(COC(C)=O)[C@H](O)CC[C@@]2(C)[C@@H]1C/C=C1/C(=O)OC[C@@H]1Oc1c(Cl)cc(Cl)c2cccnc12`, for which the EC50 entry in the data set on Zika virus (snb-19) is recorded as “Not Active”. In data set [4], the CC50 at 24 h stood at 39.3 µM. For the same molecule, the CC50 at 48 h in data set [3] stood at 51.9 µM.
For the molecule `C=C1CC[C@@H]2[C@]3(C)COC(C)(C)O[C@@H]3CC[C@@]2(C)[C@@H]1C/C=C1/C(=O)OC[C@H]1Oc1cccc2ccc(C)nc12`, in the data set on Zika virus (setting [5]), the EC50 was 16.6 µM. Besides, the CC50 in the data set with SNB-19 was determined as 66.5 µM; in the data set with Vero, 65.3 µM. Further, the selectivity ratio came to 4 in data set [1] and 3.9 in data set [2].
On to `C=C1CC[C@@H]2[C@](C)(CO)[C@H](O)CC[C@@]2(C)[C@@H]1C/C=C1/C(=O)OC[C@H]1Oc1cccc2ccc(C)nc12`, for which, in the data set with Zika virus (snb-19), the EC50 entry is “Not Active”. In data set [4], the CC50 at 24 h was > 100 µM. Moreover, in data set [3], the CC50 at 48 h came to 61.4 µM.
`C=C1CC[C@@H]2[C@](C)(CO)[C@H](O)CC[C@@]2(C)[C@@H]1C/C=C1/C(=O)OC[C@@H]1Oc1c(Cl)cc(Cl)c2cccnc12`: the EC50 in the data set with Zika virus (setting [5]) came out at 13.3 µM. Also, the CC50 in the data set on SNB-19 and with Vero was > 100 µM in each case. For the same molecule, the selectivity ratio in data set [1] and in data set [2] was > 7.5 each time.
`C=C1CC[C@@H]2[C@](C)(COC(C)=O)[C@H](O)CC[C@@]2(C)[C@@H]1C/C=C1/C(=O)OC[C@@H]1Oc1cccc2cccnc12`: the EC50 result with Zika virus (snb-19) is listed as “Not Active”. In addition, the CC50 at 24 h in data set [4] is 49.5 µM. Further, in data set [3], the CC50 at 48 h worked out at 27.5 µM.
Take `C=C1CC[C@H]2[C@@](C)(CCC(=O)[C@@]2(C)COC(C)=O)[C@@H]1C/C=C1/C(=O)OC[C@@H]1Oc1c(Cl)cc(Cl)c2cccnc12`: the EC50 in the data set on Zika virus (setting [5]) came to 24.6 µM. The values for the CC50 with SNB-19 and in the data set on Vero were 72 µM and 57.4 µM, respectively. Moreover, the selectivity ratio in data set [1] stood at 2.9; in data set [2], 2.3.
`C=C1CC[C@@H]2[C@](C)(CO)[C@H](O)CC[C@@]2(C)[C@@H]1C/C=C1/C(=O)OC[C@@H]1Oc1ccnc2ccccc12`: the EC50 result in the data set on Zika virus (snb-19) is recorded as “Not Active”. For the same molecule, in data set [4], the CC50 at 24 h was found to be 61.2 µM. In addition, in data set [3], the CC50 at 48 h was 20.7 µM.
For `C=C1CC[C@@H]2[C@](C)(COC(C)=O)[C@H](O)CC[C@@]2(C)[C@@H]1C/C=C1/C(=O)OC[C@H]1Oc1cccc2ccc(C)nc12`, in that order: “Not Active”, > 100 µM and 50.6 µM.
As for `C=C1CC[C@H]2[C@@](C)(CCC(=O)[C@@]2(C)COC(C)=O)[C@@H]1C/C=C1/C(=O)OC[C@@H]1Oc1cccc2ccc(C)nc12`, the EC50 entry in the data set with Zika virus (snb-19) is listed as “Not Active”. In addition, in data set [4], the CC50 at 24 h amounted to 51.7 µM. Further, in data set [3], the CC50 at 48 h stood at 46.7 µM.
Consider `C=C1CC[C@@H]2[C@](C)(CO)[C@H](O)CC[C@@]2(C)[C@@H]1C/C=C1/C(=O)OC[C@H]1Oc1cccnc1[N+](=O)[O-]`, for which, in the data set on Zika virus (setting [5]), the concentration giving a half-maximal response (EC50) came to 12.5 µM. Also, the CC50 in the data set on SNB-19 came out at 67.7 µM; in the data set with Vero it was 37.7 µM. Moreover, the selectivity ratio turned out to be 5.4 in data set [1] and 3 in data set [2].
As for `C=C1CC[C@@H]2[C@](C)(CO)[C@H](O)CC[C@@]2(C)[C@@H]1C/C=C1/C(=O)OC[C@@H]1Oc1cccc2ccc(C)nc12`, the EC50 with Zika virus (setting [5]) came to 25.8 µM. Moreover, the values for the cytotoxic concentration (CC50) in the data set with SNB-19 and with Vero were > 100 µM and 99.8 µM, respectively. For the same molecule, the selectivity ratio was > 3.9 in data set [1] and 3.9 in data set [2].
On to `C=C1CC[C@@H]2[C@]3(C)COC(C)(C)O[C@@H]3CC[C@@]2(C)[C@@H]1C/C=C1/C(=O)OC[C@H]1Oc1c(Cl)cc(Cl)c2cccnc12`, for which, in the data set with Zika virus (snb-19), the EC50 entry is “Not Active”. Also, in data set [4], the CC50 at 24 h came out at 63.5 µM. Further, in data set [3], the CC50 at 48 h was found to be 58.6 µM.
As for `C=C1CC[C@@H]2[C@]3(C)COC(C)(C)O[C@@H]3CC[C@@]2(C)[C@@H]1C/C=C1/C(=O)OC[C@H]1Oc1cccnc1[N+](=O)[O-]`, the EC50 entry in the data set on Zika virus (snb-19) is on record as “Not Active”. Moreover, the CC50 at 24 h in data set [4] came out at 46.5 µM. Moreover, the CC50 at 48 h in data set [3] stood at 26.2 µM.
